Screens deposited in PubChem BioAssay by several laboratories.
The list is not random: actives were taken first. Their share in the collection is about 3.2%.
Mcl1-Noxa inh: Mcl-1/Noxa interaction inhibition. Q07820. TR-FRET Mcl-1/Noxa peptide binding, 2 h. inhibition, % at 21.7 µM. 1.5% of 220,000 active;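 active means compounds that cut the protein-peptide binding signal by more than 50% relative to plate controls in a single-dose test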;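 further: His-tagged Mcl-1 with rhodamine Noxa BH3 peptide and terbium anti-His antibody; 0% = Mcl-1 plus Noxa peptide wells and 100% = peptide-only wells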
Target sequence (Q07820 whole entry, looked up): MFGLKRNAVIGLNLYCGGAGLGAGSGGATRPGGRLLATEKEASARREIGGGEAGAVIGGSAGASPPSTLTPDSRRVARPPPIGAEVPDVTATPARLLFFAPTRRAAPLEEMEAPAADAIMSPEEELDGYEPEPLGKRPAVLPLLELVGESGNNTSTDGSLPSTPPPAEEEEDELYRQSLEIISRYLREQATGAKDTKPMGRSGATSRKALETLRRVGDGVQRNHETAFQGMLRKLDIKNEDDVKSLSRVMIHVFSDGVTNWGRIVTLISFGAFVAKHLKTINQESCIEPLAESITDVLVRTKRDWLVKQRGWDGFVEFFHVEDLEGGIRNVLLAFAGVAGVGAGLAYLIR
Biofilm kill mix: mixtures killing C. albicans biofilm; C. albicans biofilm persisters + clotrimazole, fluorescence viability; primary screen in compound mixtures of four per well; inhibition, % at 7.6 µM; 0.02% of 120,000 active; AID 1242;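 active means inhibition above 30.3% in the primary screen of four-compound pools, then above 30% when the compound was retested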;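 further: compounds exposed to preformed 24 h biofilms for 48 h; 0% = untreated biofilm control and 100% = clotrimazole plus chlorhexidine kill blank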
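Incubation: 24 h biofilm formation, then 48 h compound exposure, 37 °C | Material: C. albicans biofilms | Buffer or medium: RPMI/MOPS medium, pH 7.0 | Measured by: 2-h Alamar Blue fluorescence, 535/590 nm excitation/emission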
Mcl-1 Bim block: inhibitors of Bim-Mcl-1 interaction, human | AID 1009 | Bead-based flow cytometry, Bim peptide-Mcl-1 binding | Q07820 | inhibition, % at 10 µM | 0.1% of 190,000 active; in the data active means inhibition above about 40%;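 further: 0% = no compound tracer wells and 100% = peptide blocker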
14-3-3 Bad PPI: disrupts binding of bovine 14-3-3 zeta to phospho-Bad peptide. inhibition, % at 21.7 µM. 0.71% of 220,000 active. TR-FRET 14-3-3zeta/Dy647-pBad peptide displacement, 1 h. AID 781. P63103;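 active means inhibition above about 70%, limit read from the data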;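 further: 0% = full 14-3-3 plus peptide FRET controls and 100% = background without 14-3-3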
Target sequence (P63103 whole entry, looked up): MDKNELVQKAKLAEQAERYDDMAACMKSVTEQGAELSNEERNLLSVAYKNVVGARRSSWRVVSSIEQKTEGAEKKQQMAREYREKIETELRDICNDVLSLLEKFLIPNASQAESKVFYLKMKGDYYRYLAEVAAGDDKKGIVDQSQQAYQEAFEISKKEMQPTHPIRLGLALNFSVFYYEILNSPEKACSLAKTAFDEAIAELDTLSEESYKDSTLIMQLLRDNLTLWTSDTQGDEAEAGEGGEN
Hck Nef HTS: human Hck-Nef kinase inhibition | Recombinant Hck-YEEI plus Nef, Z-Lyte FRET kinase assay | inhibition, % at 20 µM | 0.68% of 220,000 active;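 active means Hck-Nef kinase inhibition above about 50%, limit read from the data; inactive means inhibition below that limit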;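 further: 0% = DMSO with Hck plus Nef and 100% = Hck alone without Nef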
Mcl1-Bid inh: Mcl-1/Bid interaction inhibition | Q07820 | TR-FRET Mcl-1/Bid-Dy647 peptide binding, 1536-well | inhibition, % at 21.7 µM | 0.97% of 220,000 active | AID 1021;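 active means compounds that cut the binding signal by more than half at the single screening dose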;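 further: His-tagged Mcl-1 with europium anti-His antibody binding Bid BH3 peptide; 0% = Mcl-1 plus peptide wells and 100% = peptide-only wells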
Starred values were filed as active, the others as inactive; [ ] = remark or other dose.

How did O=C(COC(=O)c1ccc2c(c1Cl)C(=O)c1ccccc1C2=O)NC1CC1 do in these assays?
Mcl1-Noxa inh: 33; Biofilm kill mix: 10; Mcl-1 Bim block: -2; 14-3-3 Bad PPI: -4; Hck Nef HTS: 4; Mcl1-Bid inh: -11

What do the screens show for `CN(CCO)c1nc(N)c2c(N)nc3c(c2c1C#N)CC(=O)N3C1CCCC1`?
Mcl1-Noxa inh: 46; Mcl-1 Bim block: 3; 14-3-3 Bad PPI: -11; Hck Nef HTS: 1; Mcl1-Bid inh: -23

Results for COc1ccc(/C=C(\C#N)c2nc3ccc(C)cc3[nH]2)cc1Oc1ccc(C(F)(F)F)cc1[N+](=O)[O-] ?
Mcl1-Noxa inh: 0; Mcl-1 Bim block: 0; 14-3-3 Bad PPI: 12; Hck Nef HTS: 22; Mcl1-Bid inh: -12

How did CCc1cc(C(=O)OC)c(NC(=O)CC2SC(=NC)N(C)C2=O)s1 (stereo not drawn) do in these assays?
Mcl1-Noxa inh: 3; Biofilm kill mix: 10; Mcl-1 Bim block: -4; 14-3-3 Bad PPI: -2; Hck Nef HTS: 15; Mcl1-Bid inh: -4

Results for COc1ccc(CCNC(=O)c2ccc3c(SCC(=O)O)c4c(nc3c2)CCCC4)cc1OC ?
Mcl1-Noxa inh: 38; Biofilm kill mix: 15; Mcl-1 Bim block: 2; 14-3-3 Bad PPI: -4; Hck Nef HTS: 26; Mcl1-Bid inh: -13

Results for O=C(CSCc1ccccc1)Nc1cccc(C(=O)Nc2ccccc2C(=O)O)c1 ?
Mcl1-Noxa inh: 9; Mcl-1 Bim block: 0; 14-3-3 Bad PPI: -7; Hck Nef HTS: 1; Mcl1-Bid inh: -12

How did O=C(/C=C1\C(=O)Nc2ccccc21)/C=C1\C(=O)Nc2ccccc21 do in these assays?
Mcl1-Noxa inh: 102*; Biofilm kill mix: 4; 14-3-3 Bad PPI: 93*; Hck Nef HTS: -17; Mcl1-Bid inh: 92*

What do the screens show for `Cc1ccc2c(Cl)cc(Cl)c(OCC(=O)NCc3ccco3)c2n1`?
Mcl1-Noxa inh: 94*; Mcl-1 Bim block: 1; 14-3-3 Bad PPI: 39; Hck Nef HTS: 3; Mcl1-Bid inh: 30

What do the screens show for `C/C(Cl)=C\Cn1c(N2CCCCCC2)nc2c1c(=O)n(C)c(=O)n2C`?
Mcl1-Noxa inh: 8; Mcl-1 Bim block: 3; 14-3-3 Bad PPI: -1; Hck Nef HTS: 1; Mcl1-Bid inh: -16

How did Cc1ccc(C(=O)Nc2nc(-c3ccc([N+](=O)[O-])cc3)cs2)o1 do in these assays?
Mcl1-Noxa inh: 65*; Biofilm kill mix: 4; Mcl-1 Bim block: -1; 14-3-3 Bad PPI: 62; Hck Nef HTS: 4; Mcl1-Bid inh: 56*

How did COc1ccc(CCNC(=O)C2(C)CCC(=O)N2CCC(C)C)cc1OC (stereo not drawn) do in these assays?
Mcl1-Noxa inh: 3; Mcl-1 Bim block: -3; 14-3-3 Bad PPI: -2; Hck Nef HTS: 7; Mcl1-Bid inh: 59*

Results for O=C(NCc1cccnc1)/C(=C/c1ccc(-c2cccc(Cl)c2)o1)S(=O)(=O)c1ccccc1 ?
Mcl1-Noxa inh: 38; Mcl-1 Bim block: -6; 14-3-3 Bad PPI: 3; Hck Nef HTS: 2; Mcl1-Bid inh: 57*

Results for O=C(Nc1nc2ccccc2s1)c1ccc(F)cc1 ?
Mcl1-Noxa inh: 8; Biofilm kill mix: 23; Mcl-1 Bim block: 0; 14-3-3 Bad PPI: -5; Hck Nef HTS: 16; Mcl1-Bid inh: -13

Results for NCC12CC3CC(C1)CC(c1ccc(Cl)cc1)(C3)C2 ?
Mcl1-Noxa inh: 0; Biofilm kill mix: 16; Mcl-1 Bim block: 1; 14-3-3 Bad PPI: 5; Hck Nef HTS: 11; Mcl1-Bid inh: -17

What do the screens show for `O=C(O)CCn1c(=O)n(CCC(=O)O)c(=O)n(CCC(=O)O)c1=O`?
Mcl1-Noxa inh: 26; Biofilm kill mix: 13; Mcl-1 Bim block: -4; 14-3-3 Bad PPI: -8; Hck Nef HTS: 21; Mcl1-Bid inh: 18

How did N=C1/C(=C\c2ccc(-c3ccc(C(=O)O)cc3)o2)C(=O)N=C2SC=C(c3ccccc3)N12 do in these assays?
Mcl1-Noxa inh: 117*; Biofilm kill mix: 2; 14-3-3 Bad PPI: 80*; Hck Nef HTS: 103*; Mcl1-Bid inh: 96*

Results for O=C(CSCc1ccccc1Br)N/N=C/c1ccccc1C(=O)O ?
Mcl1-Noxa inh: 14; Biofilm kill mix: 9; Mcl-1 Bim block: 0; 14-3-3 Bad PPI: 83*; Hck Nef HTS: 6; Mcl1-Bid inh: -38

Results for CN(O)/C=C1\C(=O)Nc2ccccc21 ?
Mcl1-Noxa inh: 3; Mcl-1 Bim block: 0; 14-3-3 Bad PPI: -8; Hck Nef HTS: -22; Mcl1-Bid inh: -103

Results for Cc1cc(=O)nc2c3ccccc3n(C(C)C(=O)NCCC(C)C)n12 (stereo not drawn) ?
Mcl1-Noxa inh: -11; Biofilm kill mix: 24; 14-3-3 Bad PPI: 2; Hck Nef HTS: -11; Mcl1-Bid inh: 14

What do the screens show for `COc1cc(N(C)C)c([N+](=O)[O-])cc1C(=O)NC(C)CNc1ccc([N+](=O)[O-])cc1Cl` (stereo not drawn)?
Mcl1-Noxa inh: -2; Biofilm kill mix: 10; Mcl-1 Bim block: -5; 14-3-3 Bad PPI: -3; Hck Nef HTS: 2; Mcl1-Bid inh: -10

What do the screens show for `CCc1cc(=O)oc2c(CN3CCN(C)CC3)c(O)c(Cl)cc12`?
Mcl1-Noxa inh: 1; Mcl-1 Bim block: -3; 14-3-3 Bad PPI: 5; Hck Nef HTS: 163*; Mcl1-Bid inh: -9

How did CCn1nc(NC(=O)c2cccs2)c2cc3ccccc3nc21 do in these assays?
Mcl1-Noxa inh: 5; Biofilm kill mix: 12; Mcl-1 Bim block: 0; 14-3-3 Bad PPI: 3; Hck Nef HTS: 15; Mcl1-Bid inh: -8

What do the screens show for `COc1ccc(C(=O)N2CCOC2CNC(=O)C(=O)NCc2ccc(Cl)cc2)cc1` (stereo not drawn)?
Mcl1-Noxa inh: -2; Biofilm kill mix: 13; Mcl-1 Bim block: 2; 14-3-3 Bad PPI: -8; Hck Nef HTS: 13; Mcl1-Bid inh: -2

What do the screens show for `Cc1ccccc1C1CCCN(Cc2nc(C3CC3)no2)C1` (stereo not drawn)?
Mcl1-Noxa inh: -10; Biofilm kill mix: 6; Mcl-1 Bim block: 0; 14-3-3 Bad PPI: 0; Hck Nef HTS: 11; Mcl1-Bid inh: 5

Results for CCOc1cc(N2CCOCC2)c(OCC)cc1NC(=O)c1cc(-c2ccco2)nc2ccccc12 ?
Mcl1-Noxa inh: 49; Mcl-1 Bim block: -3; 14-3-3 Bad PPI: 63; Hck Nef HTS: 1; Mcl1-Bid inh: 78*

What do the screens show for `Cc1cc(NC(=O)c2noc3c2CCc2ccccc2-3)no1`?
Mcl1-Noxa inh: 41; Mcl-1 Bim block: 0; 14-3-3 Bad PPI: -5; Mcl1-Bid inh: 67*

Results for Cc1ccc2nc(-c3ccc(NC(=O)COC(=O)c4ccc(=O)[nH]c4)cc3)sc2c1 ?
Mcl1-Noxa inh: 63*; Biofilm kill mix: 18; Mcl-1 Bim block: 0; 14-3-3 Bad PPI: 44; Hck Nef HTS: 1; Mcl1-Bid inh: 50

Results for Nc1ccc2c(c1Cl)C(=O)c1ccc(N)c(Cl)c1C2=O ?
Mcl1-Noxa inh: 87*; Biofilm kill mix: 23; 14-3-3 Bad PPI: 60; Hck Nef HTS: 39; Mcl1-Bid inh: 46
